Assay results published in ChEMBL document CHEMBL3593207, “Imidazole clubbed 1,3,4-oxadiazole derivatives as potential antifungal agents” (2015).
Values after ≈ are worked out from the molar mass of the structure shown.

Columns and labels:
Assay type in all cases: functional
Candida albicans [1] = assay: Antifungal activity against clinical isolates of Candida albicans 2367 by broth microdilution assay
Summary of the method: (§1)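 CLSI M27-A3 broth microdilution. Compounds diluted to 1 mg/ml in 1% DMSO. Fluconazole (1 mg/ml) served as positive control, 1% DMSO as vehicle control, with media and culture controls. Triplicate at each concentration, repeated thrice. Inocula came from YPDA stocks subcultured in broth for 48 h at 37 °C.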

Candida albicans [2] = assay: Antifungal activity against Candida albicans ATCC 10261 after 48 hrs by disc diffusion assay
Summary of the method: (§2)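 Cells grown in YPD were mixed at 10^3 cells/ml into molten agar (about 40 °C) and poured into plates. Test compound at 1/2×MIC, MIC and 2×MIC was spotted on filter discs on the set agar, with fluconazole and 1% DMSO as positive and vehicle controls. Plates were incubated 48 h at 37 °C, then inhibition zone diameters were recorded in mm.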

Candida albicans [3] = assay: Inhibition of ergosterol biosynthesis in Candida albicans 2323 assessed as ergosterol content after 16 hrs by spectrophotometer analysis; set-up: scale not given: the % may be the effect or the level left
Summary of the method: (§3)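 Cells were pelleted, washed, weighed wet, and saponified in 3 mL 25% alcoholic KOH at 85 °C for 1 h. Sterols were extracted with 1 mL water plus 3 mL n-heptane. Ergosterol content is expressed relative to untreated control cells.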

Candida tropicalis [4] = assay: Antifungal activity against Candida tropicalis ATCC 750 by broth microdilution assay; summary of the method: as §1
Candida tropicalis [5] = assay: Antifungal activity against clinical isolates of Candida tropicalis 2356 by broth microdilution assay; summary of the method: as §1
Candida tropicalis [6] = assay: Inhibition of ergosterol biosynthesis in Candida tropicalis ATCC 750 assessed as ergosterol content after 16 hrs by spectrophotometer analysis; set-up: scale not given: the % may be the effect or the level left; summary of the method: as §3
Candida albicans [7] = assay: Antifungal activity against clinical isolates of Candida albicans 2367 after 48 hrs by disc diffusion assay; summary of the method: as §2
Candida tropicalis [8] = assay: Antifungal activity against clinical isolates of Candida tropicalis 2029 by broth microdilution assay; summary of the method: as §1
Candida albicans [9] = assay: Antifungal activity against clinical isolates of Candida albicans 2323 after 48 hrs by disc diffusion assay; summary of the method: as §2
Candida albicans [10] = assay: Inhibition of ergosterol biosynthesis in Candida albicans 2367 assessed as ergosterol content after 16 hrs by spectrophotometer analysis; set-up: scale not given: the % may be the effect or the level left; summary of the method: as §3
Candida albicans [11] = assay: Antifungal activity against clinical isolates of Candida albicans 2323 by broth microdilution assay; summary of the method: as §1
Candida tropicalis [12] = assay: Inhibition of ergosterol biosynthesis in Candida tropicalis 2029 assessed as ergosterol content after 16 hrs by spectrophotometer analysis; set-up: scale not given: the % may be the effect or the level left; summary of the method: as §3
Candida albicans [13] = assay: Inhibition of ergosterol biosynthesis in Candida albicans ATCC 10261 assessed as ergosterol content after 16 hrs by spectrophotometer analysis; set-up: scale not given: the % may be the effect or the level left; summary of the method: as §3
Candida tropicalis [14] = assay: Inhibition of ergosterol biosynthesis in Candida tropicalis 2356 assessed as ergosterol content after 16 hrs by spectrophotometer analysis; set-up: scale not given: the % may be the effect or the level left; summary of the method: as §3
Candida albicans [15] = assay: Antifungal activity against clinical isolates of Candida albicans 2779 after 48 hrs by disc diffusion assay; summary of the method: as §2
Candida albicans [16] = assay: Antifungal activity against clinical isolates of Candida albicans 2779 by broth microdilution assay; summary of the method: as §1
Candida albicans [17] = assay: Inhibition of ergosterol biosynthesis in Candida albicans 2779 assessed as ergosterol content after 16 hrs by spectrophotometer analysis; set-up: scale not given: the % may be the effect or the level left; summary of the method: as §3
Candida tropicalis [18] = assay: Antifungal activity against Candida tropicalis ATCC 750 after 48 hrs by disc diffusion assay; summary of the method: as §2
Candida tropicalis [19] = assay: Antifungal activity against clinical isolates of Candida tropicalis 2029 after 48 hrs by disc diffusion assay; summary of the method: as §2
Candida tropicalis [20] = assay: Antifungal activity against clinical isolates of Candida tropicalis 2356 after 48 hrs by disc diffusion assay; summary of the method: as §2
Candida albicans [21] = assay: Antifungal activity against Candida albicans ATCC 10261 by broth microdilution assay; summary of the method: as §1

OC(Cn1cncn1)(Cn1cncn1)c1ccc(F)cc1F [FLUCONAZOLE]
MIC (Candida albicans [1]): 16 µg/mL (≈ 52.2 µM)
inhibition zone (IZ) (Candida albicans [2]): 11 mm
Activity (Candida albicans [3]): 100%
MIC (Candida tropicalis [4]): 16 µg/mL (≈ 52.2 µM)
MIC (Candida tropicalis [5]): 62 µg/mL (≈ 202 µM)
Activity (Candida tropicalis [6]): 100%
inhibition zone (IZ) (Candida albicans [7]): 10 mm
MIC (Candida tropicalis [8]): 32 µg/mL (≈ 104 µM)
inhibition zone (IZ) (Candida albicans [9]): 9 mm
Activity (Candida albicans [10]): 100%
MIC (Candida albicans [11]): 32 µg/mL (≈ 104 µM)
Activity (Candida tropicalis [12]): 100%
Activity (Candida albicans [13]): 100%
Activity (Candida tropicalis [14]): 100%
inhibition zone (IZ) (Candida albicans [15]): 13 mm
MIC (Candida albicans [16]): 32 µg/mL (≈ 104 µM)
Activity (Candida albicans [17]): 100%
inhibition zone (IZ) (Candida tropicalis [18]): 16 mm
inhibition zone (IZ) (Candida tropicalis [19]): 11 mm
inhibition zone (IZ) (Candida tropicalis [20]): 8 mm
MIC (Candida albicans [21]): 8 µg/mL (≈ 26.1 µM)
